Source: ChEMBL document CHEMBL5303300, “EUbOPEN Chemogenomics Library - Multiplex” (2023)
Where “and” joins values, the source holds several entries; their conditions need not be identical. Equal values may be shown once.

Test system: U2OS
Test: Multiplex assay against U2OS
Type: toxicity, cell-based
Conditions: human, number of replicates 2
Summary of the method: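 On a CQ1 microscope at 37°C and 5% CO2, live cells were imaged after compound addition. They had been stained at seeding with Hoechst33342, BioTracker Green Microtubule Cytoskeleton Dye, MitoTracker Red and Annexin V Alexa Fluor 680. CellPathfinder machine-learning gating assigned cells to Hoechst high-intensity objects or normal cells, normal cells to healthy, pyknosed or fragmented nuclei, and pyknosed cells to mitotic or apoptotic. Tubulin, mitochondrial-mass and membrane-permeability phenotypes are per cents of healthy-nucleus cells.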

[1] = 12 h, 1 µM, compound concentration 1 uM
[2] = 12 h, 10 µM, compound concentration 10 uM
[3] = 24 h, 1 µM, compound concentration 1 uM
[4] = 24 h, 10 µM, compound concentration 10 uM
[5] = 48 h, 1 µM, compound concentration 1 uM
[6] = 48 h, 10 µM, compound concentration 10 uM

## COc1ccccc1-c1cc(Nc2cccc(CS(N)(=O)=O)c2)ncn1
[1]
  Population Apoptotic (%): 75% and 86%
  Population Fragmented Nuclei (%): 13% and 5%
  Population Healthy Nuclei (%): 75% and 84%
  Population Hoechst High Intensity Objects (%): 0%
  Population Membrane Permeable-Phenotype (%): 7% and 3%
  Population Mitochondria Different-Phenotype (%): 0% and 1%
  Population Mitotic Cells (%): 25% and 13%
  Population Normal (%): 100%
  Population Pyknosed Nuclei (%): 11% and 10%
  Population Tubulin-Different-Phenotype (%): 62% and 80%
[2]
  Population Apoptotic (%): 63% and 66%
  Population Healthy Nuclei (%): 82% and 50%
  Population Hoechst High Intensity Objects (%): 0%
  Population Mitochondria Different-Phenotype (%): 1% and 0%
  Population Mitotic Cells (%): 36% and 33%
  Population Normal (%): 100%
  Population Pyknosed Nuclei (%): 12% and 13%
  Population Tubulin-Different-Phenotype (%): 72% and 34%
[3]
  Population Apoptotic (%): 80% and 86%
  Population Healthy Nuclei (%): 70% and 88%
  Population Hoechst High Intensity Objects (%): 0%
  Population Membrane Permeable-Phenotype (%): 2% and 1%
  Population Mitochondria Different-Phenotype (%): 2% and 0%
  Population Mitotic Cells (%): 20% and 13%
  Population Normal (%): 100%
  Population Pyknosed Nuclei (%): 8% and 7%
  Population Tubulin-Different-Phenotype (%): 51% and 77%
[4]
  Population Apoptotic (%): 80%
  Population Healthy Nuclei (%): 79% and 62%
  Population Hoechst High Intensity Objects (%): 0%
  Population Mitochondria Different-Phenotype (%): 1% and 11%
  Population Mitotic Cells (%): 19% and 20%
  Population Normal (%): 100%
  Population Pyknosed Nuclei (%): 16% and 18%
  Population Tubulin-Different-Phenotype (%): 76% and 50%
[5]
  Population Apoptotic (%): 75% and 83%
  Population Fragmented Nuclei (%): 13% and 4%
  Population Healthy Nuclei (%): 77% and 88%
  Population Hoechst High Intensity Objects (%): 0%
  Population Membrane Permeable-Phenotype (%): 8% and 1%
  Population Mitochondria Different-Phenotype (%): 0%
  Population Mitotic Cells (%): 25% and 16%
  Population Normal (%): 100%
  Population Pyknosed Nuclei (%): 9% and 7%
  Population Tubulin-Different-Phenotype (%): 75% and 78%
[6]
  Population Apoptotic (%): 66% and 77%
  Population Fragmented Nuclei (%): 18% and 7%
  Population Healthy Nuclei (%): 60% and 73%
  Population Hoechst High Intensity Objects (%): 0%
  Population Membrane Permeable-Phenotype (%): 8% and 6%
  Population Mitochondria Different-Phenotype (%): 6% and 3%
  Population Mitotic Cells (%): 33% and 22%
  Population Normal (%): 100%
  Population Pyknosed Nuclei (%): 20% and 18%
  Population Tubulin-Different-Phenotype (%): 55% and 73%

## CNS(=O)(=O)c1ccc(N(C)C)c(Nc2ncnc3cc(OC)c(OC)cc23)c1
[1]
  Population Apoptotic (%): 100% and 61%
  Population Healthy Nuclei (%): 73% and 84%
  Population Hoechst High Intensity Objects (%): 0%
  Population Membrane Permeable-Phenotype (%): 0%
  Population Mitochondria Different-Phenotype (%): 0%
  Population Normal (%): 100% and 99%
  Population Pyknosed Nuclei (%): 11% and 12%
  Population Tubulin-Different-Phenotype (%): 73% and 87%
[2]
  Population Apoptotic (%): 50% and 64%
  Population Healthy Nuclei (%): 44% and 86%
  Population Hoechst High Intensity Objects (%): 0%
  Population Membrane Permeable-Phenotype (%): 3% and 2%
  Population Mitochondria Different-Phenotype (%): 0% and 2%
  Population Mitotic Cells (%): 50% and 35%
  Population Normal (%): 100%
  Population Pyknosed Nuclei (%): 20% and 10%
  Population Tubulin-Different-Phenotype (%): 42% and 64%
  Total Cell Count: 59 and 156
[3]
  Population Apoptotic (%): 60% and 71%
  Population Healthy Nuclei (%): 60% and 88%
  Population Hoechst High Intensity Objects (%): 0%
  Population Membrane Permeable-Phenotype (%): 5% and 1%
  Population Mitochondria Different-Phenotype (%): 0% and 1%
  Population Mitotic Cells (%): 40% and 28%
  Population Normal (%): 100%
  Population Pyknosed Nuclei (%): 16% and 9%
  Population Tubulin-Different-Phenotype (%): 72% and 88%
[4]
  Population Apoptotic (%): 87% and 63%
  Population Healthy Nuclei (%): 66% and 82%
  Population Hoechst High Intensity Objects (%): 0%
  Population Membrane Permeable-Phenotype (%): 5% and 3%
  Population Mitochondria Different-Phenotype (%): 5% and 1%
  Population Mitotic Cells (%): 12% and 36%
  Population Normal (%): 100% and 99%
  Population Pyknosed Nuclei (%): 13% and 14%
  Population Tubulin-Different-Phenotype (%): 51% and 64%
[5]
  Population Apoptotic (%): 50% and 76%
  Population Healthy Nuclei (%): 69% and 90%
  Population Hoechst High Intensity Objects (%): 0%
  Population Membrane Permeable-Phenotype (%): 4% and 0%
  Population Mitochondria Different-Phenotype (%): 2% and 0%
  Population Mitotic Cells (%): 50% and 23%
  Population Normal (%): 100%
  Population Pyknosed Nuclei (%): 10% and 5%
  Population Tubulin-Different-Phenotype (%): 82% and 92%
[6]
  Population Apoptotic (%): 83% and 66%
  Population Healthy Nuclei (%): 52% and 78%
  Population Hoechst High Intensity Objects (%): 0%
  Population Membrane Permeable-Phenotype (%): 13% and 5%
  Population Mitochondria Different-Phenotype (%): 1% and 5%
  Population Mitotic Cells (%): 16% and 33%
  Population Normal (%): 99%
  Population Pyknosed Nuclei (%): 11% and 14%
  Population Tubulin-Different-Phenotype (%): 58% and 68%

## CN1CCc2cc(Nc3ncc(C(F)(F)F)c(NCc4cc[nH]n4)n3)ccc2C1
[1]
  Population Hoechst High Intensity Objects (%): 0%
  Population Membrane Permeable-Phenotype (%): 0% and 4%
  Population Mitochondria Different-Phenotype (%): 0% and 1%
  Population Mitotic Cells (%): 0% and 12%
  Population Normal (%): 100%
[2]
  Population Healthy Nuclei (%): 33% and 57%
  Population Hoechst High Intensity Objects (%): 0%
  Population Membrane Permeable-Phenotype (%): 0% and 7%
  Population Mitochondria Different-Phenotype (%): 0% and 5%
  Population Normal (%): 100%
  Population Pyknosed Nuclei (%): 16% and 27%
  Population Tubulin-Different-Phenotype (%): 50% and 41%
[3]
  Population Hoechst High Intensity Objects (%): 0%
  Population Membrane Permeable-Phenotype (%): 0% and 6%
  Population Mitochondria Different-Phenotype (%): 0% and 4%
  Population Mitotic Cells (%): 0% and 8%
  Population Normal (%): 100% and 99%
[4]
  Population Apoptotic (%): 71% and 80%
  Population Healthy Nuclei (%): 15% and 45%
  Population Hoechst High Intensity Objects (%): 0% and 1%
  Population Membrane Permeable-Phenotype (%): 20% and 15%
  Population Mitochondria Different-Phenotype (%): 20% and 8%
  Population Mitotic Cells (%): 28% and 19%
  Population Normal (%): 100% and 98%
  Population Pyknosed Nuclei (%): 21% and 42%
  Population Tubulin-Different-Phenotype (%): 60%
[5]
  Population Healthy Nuclei (%): 0% and 21%
  Population Hoechst High Intensity Objects (%): 0% and 1%
  Population Mitochondria Different-Phenotype (%): 0% and 22%
  Population Mitotic Cells (%): 0%
  Population Normal (%): 100% and 98%
[6]
  Population Apoptotic (%): 93% and 88%
  Population Healthy Nuclei (%): 16% and 15%
  Population Hoechst High Intensity Objects (%): 1% and 0%
  Population Mitotic Cells (%): 6% and 11%
  Population Normal (%): 98% and 100%
  Population Pyknosed Nuclei (%): 68% and 23%
  Population Tubulin-Different-Phenotype (%): 80% and 66%
